Bioassay records: PubChem BioAssay, several laboratories
The list is not random: actives were taken first. Their share in the collection is about 2.3%.
HIF act – HIF pathway transcriptional activation. U2OS HRE-luciferase reporter, luminescence; normalized: DMSO 0%, desferrioxamine 100%. activation, % at 7.5 µM (by protocol). actives 0.32% (n = 300,000). AID 1910;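 active means mean activation of at least 10% of the iron chelator positive control signal, with at least half of replicates also reaching 10%; inconclusive means mean and replicate majority disagree about reaching 10%; inactive means mean and most replicates under 10%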
T cruzi repl – blocks replication of Trypanosoma cruzi | T. cruzi beta-gal in NIH3T3, luminescence, 90 h | inhibition, % (concentration not given with the values) | actives 1.4% (n = 300,000);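 active means mean inhibition across valid replicates above about 55%, limit read from the data; inconclusive means mean below that limit but half or more replicates reach it; inactive means mean below it, under half of replicates reach it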;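 further: signal also drops with host cell toxicity which is not excluded here; higher percent means less beta-gal luminescence so fewer parasites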
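compound dosing = single 50 nL compound addition per well in DMSO | material = NIH/3T3 host cells with β-galactosidase reporter T. cruzi | input = 5,000 host fibroblasts per well | timing = ≥90 h infection period, 3 h prior cell attachment | read-out basis = percent inhibition of parasite-derived β-gal signal | detection = GalScreen β-gal luminescence, detergent lysis, 60 min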
Bfl-1 A1 inh – inhibitors of the anti-apoptotic protein A1, read as caspase activation; MEF A1-2A-BIM cells, Caspase-Glo 3/7 luminescence, 3 h; percent of clofoctol response, vehicle zero; caspase activation, % (test concentration not listed); actives 0.066% (n = 330,000);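 active means over half of replicate activation scores above 10%, or exactly half above 10 with the replicate mean above 10; inconclusive means replicate mean below 10 yet half the replicates above 10; inactive means over half of replicates below 10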
KLF5 inh – inhibitors of KLF5 expression; actives 0.23% (n = 290,000); inhibition, % at 5 µM; AID 1700; DLD-1 KLF5 promoter-luciferase reporter, luminescence;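 active means inhibition above a per-plate limit of that plate's mean compound inhibition plus 3 SD, cut at about 60% in these data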;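 further: higher means less KLF5 promoter-driven luciferase light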
Beta cell apopt – blocks beta cell apoptosis; INS-1E cytokine-induced death, ATP luminescence, 48 h; percent of positive-control rescue, neutral wells zero; protection from apoptosis, % (concentration not given with the values); actives 0.8% (n = 300,000); AID 435005;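 active means Every replicate reaches about 75%, or at least half do and their mean reaches it too, limit read from the data; inconclusive means At least half of replicates reach the limit but their mean does not; inactive means Under half of replicates reach the limit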;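 further: higher means more ATP so stronger rescue from cytokine killing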
Hits are given with their value; n = inactive; u = inconclusive; x = no result given.

SMILES	HIF act	T cruzi repl	Bfl-1 A1 inh	KLF5 inh	Beta cell apopt
O=[N+]([O-])c1ccc2nc(-[n+]3c(-c4ccccc4)cc(-c4ccccc4)cc3-c3ccccc3)[nH]c2c1	x	58	n	n	n
CC(=O)c1c2c3c(c(Br)ccc3n(C)c1=O)C(=O)c1ccccc1-2	n	n	n	n	n
CCCc1nc2sc3ccccc3c(=O)c2c(=O)n1Cc1ccc(OC)cc1	n	n	n	n	99.6
O=C(CCSc1nc2ccccc2s1)N/N=C/c1c(O)ccc2ccccc12	11	n	n	n	85
O=[N+]([O-])c1cccc(/C=N/n2cnnc2)c1	n	n	n	n	81.7
Fc1cccc(Cl)c1CNc1ccc(N2CCCC2)cc1	n	94	n	n	n
COc1ccccc1N1CC(C)(C)C(=O)N(C(=O)c2ccc(Cl)cc2)C1=S	n	n	n	n	85
C#CCOCCOCCOCCNc1nc(N2CCN(C(=O)[C@H](CC(N)=O)n3cc([C@@H](N)C(C)C)nn3)CC2)nc(N2CCN(C(=O)[C@H](CC(N)=O)n3cc([C@@H](N)C(C)C)nn3)CC2)n1	x	x	n	x	n
O=C(CCC1CCN(C(=O)c2ccccc2Cl)CC1)NCc1ccc(F)cc1	n	n	n	n	x
CN1C(=CC=C2C=C(I)C(=O)C(I)=C2)C(C)(C)c2ccccc21	x	x	x	n	x
CC(C)(C)c1ccc(-c2nc3c(C#N)c(-c4ccc5c(c4)OCO5)ccn3n2)cc1	n	64	n	n	n
Cc1ccc(-c2nc(CN3CCCCC3c3cccc(F)c3)c(C)o2)o1 (stereo unspecified)	n	n	n	n	n
O=C(Nc1ccccc1)c1ccc(N2CCN(c3ccccn3)CC2)c(S(=O)(=O)N2CCOCC2)c1	n	n	n	n	x
C=CCn1c(SCc2ccccc2Cl)nnc1-c1sc2nc(C)cc(C)c2c1N	n	62.8	n	n	n
S=C(Nc1ccc(Cl)cc1)NC1CCCCC1	n	n	n	n	n
CC(C)Cn1c([N+](=O)[O-])nc2c1c(=O)[nH]c(=O)n2C	n	n	n	n	n
CCSCCc1nnc(NC(=O)Nc2cccc(C(F)(F)F)c2)s1	n	n	n	n	118.9
COc1ccc(N2CCN(c3nc(Nc4ccc(F)cc4)nc(OC)n3)CC2)cc1	x	x	x	n	x
CCN(C(=O)COC(=O)Cc1ccc(F)cc1)c1c(N)n(Cc2ccccc2)c(=O)[nH]c1=O	x	x	n	x	n
COc1cc(OC)c(OC)cc1CN1CCN(Cc2ccco2)CC1	n	n	n	n	n
CCc1ccc(CN2CCC(n3nccc3NC(=O)Cc3ccccc3)CC2)o1	n	n	n	n	n
CN1CCN(C2=C(NS(=O)(=O)c3cccs3)C(=O)c3ccccc3C2=O)CC1	n	n	n	n	93
Cc1cc(C)cc(Cn2ncc(Cl)c(Cl)c2=O)c1	n	n	6.7	n	n
C=CS(=O)(=O)c1sc(Cl)c(N2CCOCC2)c1[N+](=O)[O-]	n	55	x	n	x
N#Cc1ccccc1S(=O)(=O)N1CCN(c2cnccn2)CC1	68	n	n	n	n
SMILES	HIF act	T cruzi repl	Bfl-1 A1 inh	KLF5 inh	Beta cell apopt
Brc1ccc(CN2CCN(c3ccccc3)CC2)o1	n	n	n	n	n
O=c1c2c([N+](=O)[O-])cc([N+](=O)[O-])cc2sn1Cc1ccccc1	n	57	n	n	n
Cc1cc(=O)[nH]c2nnc(-c3ccc(Cl)cc3)n12	n	n	n	n	x
CCOc1ccc(S(=O)(=O)NCc2ccccn2)cc1NC(=O)c1ccccc1	n	n	n	x	x
CCOC(=O)c1c(S(=O)(=O)NCC(=O)Nc2ccc(F)cc2)c(C)n(C)c1C	n	n	n	n	n
CCOC(=O)c1c(CSC(=N)N)n(-c2ccccc2)c2cc(Br)c(OC(C)=O)cc12	n	n	n	n	n
CN(C)CCC1CCN(c2cc(C#N)c(C#N)cc2[N+](=O)[O-])CC1	n	79	n	n	n
CN(/N=C/c1ccc([N+](=O)[O-])o1)c1ccccc1	n	60	n	n	n
Cc1c(C(=O)NN2CCCCC2)nn(-c2ccc(Cl)cc2Cl)c1-c1ccc(I)cc1	n	55.5	n	n	n
CC(=O)c1[nH]c(C)c(C(=O)N2CCCC(Nc3ccc(C(C)C)cc3)C2)c1C (stereo unspecified)	n	n	x	n	x
Nc1c(C(=O)Nc2ccccc2)c2nc3ccccc3nc2n1-c1ccc(O)cc1	n	59	n	n	n
CCCOc1ccc(N2C(=O)CC(SC(=N)N3N=C(c4ccccc4)CC3c3ccccc3)C2=O)cc1 (stereo unspecified)	n	68	n	n	n
CCc1ccc2nc(N(CCCN(C)C)C(=O)c3ccc(S(=O)(=O)N4CCc5ccccc5C4)cc3)sc2c1	n	n	23.8	n	n
Cc1oc(-c2ccccc2Cl)nc1CN1CCCCC1c1cccnc1 (stereo unspecified)	n	59	n	n	n
C=C1SC(Nc2c(C)cc(C)cc2C)=NC12CCCCC2	n	67	n	n	n
N#Cc1c2c(c(NCc3ccco3)n3c1nc1ccccc13)CCC2	x	x	n	n	n
Cc1c(Cl)cccc1NC(=S)N(Cc1cccnc1)Cc1ccccc1Cl	n	75	n	n	n
CCN(CC(=O)Nc1ccc2c(c1)OCCO2)C(=O)CCc1ccccc1Cl	x	x	n	x	n
Cc1ccccc1-n1nnnc1Sc1nnnn1-c1ccccc1	x	x	n	n	n
COc1ccc(C(C(=O)NC2CCCCC2)N(C(=O)CCl)c2ccc(Cl)cc2)cc1 (stereo unspecified)	n	56	n	n	n
Cc1[nH]c2ccccc2c1C(=O)C(=O)Nc1ccc2c(c1)OCO2	n	n	n	n	n
CCOC(=O)c1c(-c2ccccc2)oc2cc(CN(C)C)c(O)c(CN(C)C)c12	12	n	n	n	n
CC(C)c1ccc(S(=O)(=O)/N=C2/C=C(Sc3ncn[nH]3)C(=O)c3ccccc32)cc1	x	x	n	n	132.4
COc1ccc2sc(N(CCCN(C)C)C(=O)c3ccc(S(=O)(=O)N4CCCc5ccccc54)cc3)nc2c1	n	61.8	n	x	x
CCc1ccc(CN2CCCC(CNC(=O)c3cccc(OC)c3OC)C2)cc1 (stereo unspecified)	n	61	u	n	n
SMILES	HIF act	T cruzi repl	Bfl-1 A1 inh	KLF5 inh	Beta cell apopt
COc1ccc(NC(=O)CC(C)n2ccnc2)cc1 (stereo unspecified)	n	n	n	n	n
Cc1cc(C)c(OCC(=O)OCC(=O)N(C)C2CCS(=O)(=O)C2)c(C)c1 (stereo unspecified)	n	n	n	x	n
CC1CC1C(=O)N(C)CC(=O)Nc1ccccc1Br (stereo unspecified)	x	x	n	x	n
COc1ccccc1OCCNC(=O)C1CC(=O)N(Cc2ccc(C)cc2)C1 (stereo unspecified)	n	n	n	x	n
N#C/C(=C\c1ccc([N+](=O)[O-])cc1)c1ccccn1	n	n	n	n	n
Cc1cc2ncn(-c3ncccc3[N+](=O)[O-])c2cc1C	n	n	n	n	n
CCN(CC)CCN(C(=O)C1CCCCC1)c1nc2cc3c(cc2s1)OCO3	n	61	n	n	n
Cc1cc(NC(=O)CN2C(=O)NC3(CCCCCC3)C2=O)ccc1Br	x	x	n	x	n
Cc1cccc[n+]1CCCCCCCCCC[n+]1ccccc1C	n	n	n	n	n
